Data reported in ChEMBL document CHEMBL4049426, “Identification of the Clinical Candidate (R)-(1-(4-Fluorophenyl)-6-((1-methyl-1H-pyrazol-4-yl)sulfonyl)-4,4a,5,6,7,8-hexahydro-1H-pyrazolo[3,4-g]isoquinolin-4a-yl)(4-(trifluoromethyl)pyridin-2-yl)methanone (CORT125134): A Selective Glucocorticoid Receptor (GR) Antagonist” (J Med Chem, 2017).

How the values were obtained:
Cytochrome P450 1A2 = biological target: T1, Cytochrome P450 1A2 (Homo sapiens, UniProt P05177); assay: Time-dependent inhibition of CYP1A2 (unknown origin); assay type: ADME
T1 sequence (P05177 whole entry): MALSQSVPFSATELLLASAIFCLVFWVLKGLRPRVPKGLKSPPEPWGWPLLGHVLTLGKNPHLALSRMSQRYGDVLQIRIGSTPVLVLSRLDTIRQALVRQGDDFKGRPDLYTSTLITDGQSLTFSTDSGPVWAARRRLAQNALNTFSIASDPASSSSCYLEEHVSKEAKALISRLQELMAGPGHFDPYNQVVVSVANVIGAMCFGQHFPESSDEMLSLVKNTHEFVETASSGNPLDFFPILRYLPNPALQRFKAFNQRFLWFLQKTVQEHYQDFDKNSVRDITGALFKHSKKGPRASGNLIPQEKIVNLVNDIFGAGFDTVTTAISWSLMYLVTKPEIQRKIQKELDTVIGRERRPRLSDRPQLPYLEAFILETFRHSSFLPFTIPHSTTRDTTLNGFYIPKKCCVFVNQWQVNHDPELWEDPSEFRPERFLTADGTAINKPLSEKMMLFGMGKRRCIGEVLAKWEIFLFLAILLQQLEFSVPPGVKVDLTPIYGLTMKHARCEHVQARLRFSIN

Cytochrome P450 2B6 = biological target: T2, Cytochrome P450 2B6 (Homo sapiens, UniProt P20813); assay: Inhibition of CYP2B6 (unknown origin); assay type: ADME
T2 sequence (P20813 whole entry): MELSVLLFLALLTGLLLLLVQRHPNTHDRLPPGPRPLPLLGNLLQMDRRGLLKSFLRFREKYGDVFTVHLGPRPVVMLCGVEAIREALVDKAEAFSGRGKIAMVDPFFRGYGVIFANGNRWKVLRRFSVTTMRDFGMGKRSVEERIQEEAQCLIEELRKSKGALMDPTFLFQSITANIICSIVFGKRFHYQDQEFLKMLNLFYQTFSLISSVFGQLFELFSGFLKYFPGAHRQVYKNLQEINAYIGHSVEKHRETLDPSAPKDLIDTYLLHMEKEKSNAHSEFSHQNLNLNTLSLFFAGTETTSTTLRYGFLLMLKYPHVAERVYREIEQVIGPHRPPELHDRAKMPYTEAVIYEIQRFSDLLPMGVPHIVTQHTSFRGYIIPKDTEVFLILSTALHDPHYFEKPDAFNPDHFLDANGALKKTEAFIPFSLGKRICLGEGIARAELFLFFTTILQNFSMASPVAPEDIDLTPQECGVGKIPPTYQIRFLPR

[1] = Protein binding in human plasma; assay type: ADME, cell-free; conditions: read-out: PPB (converted)
[2] = AUC in Sprague-Dawley CD-1 rat plasma at 3 mg/kg, po administered as cassette dose via gavage measured up to 24 hrs by LC/MS analysis; assay type: ADME, organism-based; parameters: time < 24 hr, dose 3 mg/kg, route oral
Outline: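 Three male Sprague Dawley CD-1 rats (220-250g) with jugular vein catheters; three test compounds plus a reference dosed together by oral gavage, 3mg/kg each, in DMSO:0.5% methylcellulose 10:90 (0.6mg/mL per compound), 5mL/kg. Plasma sampled pre-dose and at 0.25, 0.5, 1, 2, 4, 6, 8, 24 h; LC/MS.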

[3] = Protein binding in rat plasma; assay type: ADME, cell-free; conditions: read-out: PPB (converted)
Cytochrome P450 2C9 = Cytochrome P450 2C9 (Homo sapiens, UniProt P11712); assay: Time-dependent inhibition of CYP2C9 (unknown origin); assay type: ADME
[4] = biological target: T3, Glucocorticoid receptor (Homo sapiens) (UniProt P04150); assay: (§1) Antagonist activity at glucocorticoid receptor in human primary hepatocytes assessed as inhibition of dexamethasone-induced tyrosine amino transferase activity preincubated for 30 mins followed by dexamethasone addition measured after 20 hrs; assay type: cell-based
T3 sequence (whole entry): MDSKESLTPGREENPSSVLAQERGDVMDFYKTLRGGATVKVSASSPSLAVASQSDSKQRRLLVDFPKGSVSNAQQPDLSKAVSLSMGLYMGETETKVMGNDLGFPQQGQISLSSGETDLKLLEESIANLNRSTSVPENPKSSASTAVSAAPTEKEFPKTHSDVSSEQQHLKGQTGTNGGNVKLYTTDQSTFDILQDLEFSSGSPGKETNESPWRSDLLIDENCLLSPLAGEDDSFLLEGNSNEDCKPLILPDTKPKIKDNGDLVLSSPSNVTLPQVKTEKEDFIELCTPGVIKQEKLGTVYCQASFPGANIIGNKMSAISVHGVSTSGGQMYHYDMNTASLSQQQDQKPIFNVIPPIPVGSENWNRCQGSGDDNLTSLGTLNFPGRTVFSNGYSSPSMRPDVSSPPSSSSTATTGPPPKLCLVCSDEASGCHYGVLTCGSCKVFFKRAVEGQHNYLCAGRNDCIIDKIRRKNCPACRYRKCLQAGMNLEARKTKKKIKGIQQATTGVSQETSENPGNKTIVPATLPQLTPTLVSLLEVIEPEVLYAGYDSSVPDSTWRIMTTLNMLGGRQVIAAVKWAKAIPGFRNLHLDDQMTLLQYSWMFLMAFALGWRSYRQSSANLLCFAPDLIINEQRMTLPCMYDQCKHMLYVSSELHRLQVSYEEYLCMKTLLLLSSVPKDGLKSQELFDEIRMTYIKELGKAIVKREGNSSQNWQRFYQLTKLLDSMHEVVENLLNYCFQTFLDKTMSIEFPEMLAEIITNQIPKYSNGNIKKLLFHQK

Glucocorticoid receptor = biological target: T4, Glucocorticoid receptor (Homo sapiens, UniProt P04150); assay: as §1; assay type: cell-based
T4 sequence (P04150 whole entry): T3 sequence (whole entry)

Cytochrome P450 2C19 = Cytochrome P450 2C19 (Homo sapiens, UniProt P33261); assay: Inhibition of CYP2C19 (unknown origin); assay type: ADME
Cytochrome P450 3A4 = Cytochrome P450 3A4 (Homo sapiens, UniProt P08684); assay: Time-dependent inhibition of CYP3A4 (unknown origin); assay type: ADME
Cytochrome P450 3A4, sequence (P08684 whole entry): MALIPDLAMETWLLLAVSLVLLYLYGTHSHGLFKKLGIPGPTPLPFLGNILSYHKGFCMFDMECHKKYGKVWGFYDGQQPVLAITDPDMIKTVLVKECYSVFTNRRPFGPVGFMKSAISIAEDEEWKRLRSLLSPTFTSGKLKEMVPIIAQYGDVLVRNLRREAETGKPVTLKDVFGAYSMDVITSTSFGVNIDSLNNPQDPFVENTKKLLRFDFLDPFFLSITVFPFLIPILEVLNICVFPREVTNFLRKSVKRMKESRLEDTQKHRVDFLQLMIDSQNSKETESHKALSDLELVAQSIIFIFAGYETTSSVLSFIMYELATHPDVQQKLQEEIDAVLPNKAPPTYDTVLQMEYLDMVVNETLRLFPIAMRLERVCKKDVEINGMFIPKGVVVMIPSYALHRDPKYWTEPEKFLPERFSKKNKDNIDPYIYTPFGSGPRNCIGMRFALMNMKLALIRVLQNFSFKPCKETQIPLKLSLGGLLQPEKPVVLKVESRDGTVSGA

Cytochrome P450 2C19, sequence (P33261 whole entry): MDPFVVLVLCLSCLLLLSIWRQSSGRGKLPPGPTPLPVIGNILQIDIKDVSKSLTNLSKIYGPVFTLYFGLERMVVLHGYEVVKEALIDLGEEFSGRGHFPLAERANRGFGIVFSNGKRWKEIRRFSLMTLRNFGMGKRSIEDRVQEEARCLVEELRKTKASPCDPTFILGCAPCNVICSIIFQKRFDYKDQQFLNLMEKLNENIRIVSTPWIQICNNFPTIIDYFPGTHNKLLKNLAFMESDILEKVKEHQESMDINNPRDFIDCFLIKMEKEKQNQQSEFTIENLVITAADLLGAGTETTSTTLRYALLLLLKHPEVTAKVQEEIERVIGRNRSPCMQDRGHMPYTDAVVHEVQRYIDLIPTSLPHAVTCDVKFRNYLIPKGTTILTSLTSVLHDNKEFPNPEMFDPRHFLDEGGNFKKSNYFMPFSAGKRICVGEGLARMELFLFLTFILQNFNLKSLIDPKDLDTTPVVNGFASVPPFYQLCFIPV
Cytochrome P450 2C9, sequence (P11712 whole entry): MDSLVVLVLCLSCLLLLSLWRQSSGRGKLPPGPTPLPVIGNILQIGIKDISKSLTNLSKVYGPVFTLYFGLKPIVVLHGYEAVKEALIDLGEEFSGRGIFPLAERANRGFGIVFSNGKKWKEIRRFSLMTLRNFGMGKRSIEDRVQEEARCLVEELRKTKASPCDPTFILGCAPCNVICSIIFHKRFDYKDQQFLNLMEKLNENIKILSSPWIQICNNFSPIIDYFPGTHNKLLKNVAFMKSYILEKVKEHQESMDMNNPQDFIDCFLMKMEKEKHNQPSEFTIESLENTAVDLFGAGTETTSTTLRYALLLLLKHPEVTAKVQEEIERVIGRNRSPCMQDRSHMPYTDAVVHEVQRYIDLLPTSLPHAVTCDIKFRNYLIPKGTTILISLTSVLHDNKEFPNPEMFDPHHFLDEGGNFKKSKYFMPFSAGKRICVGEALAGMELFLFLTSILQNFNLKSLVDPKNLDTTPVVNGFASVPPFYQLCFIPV

Cn1cc(S(=O)(=O)N2CCC3=Cc4c(cnn4-c4ccc(F)cc4)C[C@]3(C(=O)c3cc(C(F)(F)F)ccn3)C2)cn1 [RELACORILANT]
TDI (Cytochrome P450 1A2): Not Active | IC50 (Cytochrome P450 2B6): > 10 µM | fraction unbound [1]: 0.005 | AUC at 24 h [2]: 1220 ng·h/mL | fraction unbound [3]: 0.003 | TDI (Cytochrome P450 2C9): Not Active | Imax [4]: 100% | Ki (Glucocorticoid receptor): 0.0812 µM | IC50 (Cytochrome P450 2C19): 8 µM | TDI (Cytochrome P450 3A4): Not Active
